The results in this text go back to ChEMBL document CHEMBL4354826, “Structure-Based Discovery of SD-36 as a Potent, Selective, and Efficacious PROTAC Degrader of STAT3 Protein” (J Med Chem, 2019).

The source made the active and inactive calls. The rule behind the calls is not given here. Bounds are passed on as bounds.

The species entered for experiment [1] is Homo sapiens. Briefly: Selectivity index, ratio of protac activity at CRBN/STAT1 in human SUDHL1 cells to protac activity at CRBN/STAT3 in human SUDHL1 cells. In kind it is cell-based. The procedure, abridged: (§1)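 SU-DHL-1 cells treated 18 h with compound at 0.01–10 μM, or controls at 10 μM. Immunoblotting used SDS–PAGE, PVDF transfer, 1 h block in 5% blocker/TBST, primary and secondary antibodies and chemiluminescence. Levels of other STAT family members compared with STAT3 to express degradation selectivity.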

The target in experiment [2] is T1, Protein cereblon/Signal transducer and activator of transcription 3 (Homo sapiens, UniProt P40763+Q96SW2). Nature of the experiment: Protac activity at CRBN/STAT3 in human MOLM16 cells assessed as degradation of STAT3 at 0.01 to 10 uM incubated for 4 hrs by Western blot analysis. In kind it is cell-based. In a few lines:
(§2)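 Molm-16 cells treated 4 h with test compound at 0.01–10 μM, or control compounds at 10 μM. Lysates separated by SDS–PAGE, transferred to PVDF, blocked 1 h in 5% blocker/TBST, probed for each STAT protein, and detected by chemiluminescence.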
For orientation: A western blot detects proteins with antibodies after separation by electrophoresis.
Target sequence in this assay (P40763 2-770 limits assumed): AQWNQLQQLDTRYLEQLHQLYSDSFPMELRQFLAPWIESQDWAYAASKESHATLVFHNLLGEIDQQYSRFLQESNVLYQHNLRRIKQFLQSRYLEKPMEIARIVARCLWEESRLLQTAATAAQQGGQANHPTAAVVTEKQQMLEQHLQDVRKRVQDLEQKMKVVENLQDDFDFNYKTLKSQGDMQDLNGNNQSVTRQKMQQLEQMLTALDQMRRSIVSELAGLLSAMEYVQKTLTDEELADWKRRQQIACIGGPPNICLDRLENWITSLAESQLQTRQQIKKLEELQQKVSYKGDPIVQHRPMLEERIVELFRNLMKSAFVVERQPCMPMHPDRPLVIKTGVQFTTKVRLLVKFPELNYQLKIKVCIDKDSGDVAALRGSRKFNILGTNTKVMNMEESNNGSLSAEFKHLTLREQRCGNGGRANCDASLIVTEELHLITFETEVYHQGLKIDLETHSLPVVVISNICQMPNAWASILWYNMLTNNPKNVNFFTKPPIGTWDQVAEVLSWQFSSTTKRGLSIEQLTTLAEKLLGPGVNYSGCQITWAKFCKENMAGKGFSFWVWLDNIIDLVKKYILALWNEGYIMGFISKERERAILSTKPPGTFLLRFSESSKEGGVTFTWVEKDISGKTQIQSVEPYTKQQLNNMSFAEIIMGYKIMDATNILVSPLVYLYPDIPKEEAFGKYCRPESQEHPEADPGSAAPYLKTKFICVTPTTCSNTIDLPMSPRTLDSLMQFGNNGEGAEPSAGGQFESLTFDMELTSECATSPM
Target sequence in this assay (Q96SW2 whole entry partner): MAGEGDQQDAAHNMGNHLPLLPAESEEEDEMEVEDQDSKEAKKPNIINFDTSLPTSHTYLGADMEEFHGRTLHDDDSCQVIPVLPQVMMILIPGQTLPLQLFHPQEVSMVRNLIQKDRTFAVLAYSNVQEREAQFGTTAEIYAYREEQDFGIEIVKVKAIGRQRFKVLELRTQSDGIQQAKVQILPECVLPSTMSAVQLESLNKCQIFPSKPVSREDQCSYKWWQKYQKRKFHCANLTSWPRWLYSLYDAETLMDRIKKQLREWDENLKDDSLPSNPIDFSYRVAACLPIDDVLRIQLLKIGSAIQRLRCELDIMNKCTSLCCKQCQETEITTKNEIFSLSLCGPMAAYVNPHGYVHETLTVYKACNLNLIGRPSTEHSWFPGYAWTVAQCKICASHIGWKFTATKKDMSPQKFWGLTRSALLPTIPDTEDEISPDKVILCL

The species named for experiment [3] is Homo sapiens. Nature of the experiment: Selectivity index, ratio of protac activity at CRBN/STAT5A in human MOLM16 cells to protac activity at CRBN/STAT3 in human MOLM16 cells. The format is cell-based. The procedure, abridged:
(§3)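 Molm-16 cells treated 4 h with compound at 0.01–10 μM, or controls at 10 μM. Western blot of lysates: SDS–PAGE, PVDF, 1 h block in 5% blocker/TBST, primary and secondary antibodies, chemiluminescent detection. STAT1, -2, -4, -5A/B and -6 levels read against STAT3 to give degradation selectivity.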

The target in experiment [4] is T2, Protein cereblon/Signal transducer and activator of transcription 1-alpha/beta (Homo sapiens) (UniProt P42224+Q96SW2). Nature of the experiment: Protac activity at CRBN/STAT1 in human MOLM16 cells assessed as degradation of STAT1 at 0.01 to 10 uM incubated for 4 hrs by Western blot analysis. In kind it is cell-based. In a few lines: as §2
Experiment [5] deals with Protein cereblon/Signal transducer and activator of transcription 4 (Homo sapiens) (UniProt Q96SW2+Q14765). Briefly: Protac activity at CRBN/STAT4 in human SUDHL1 cells assessed as degradation of STAT4 at 0.01 to 10 uM incubated for 18 hrs by Western blot analysis. The format is cell-based. In a few lines:
(§4)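 SU-DHL-1 cells treated 18 h with test compound at 0.01–10 μM, or control compounds at 10 μM. Lysates separated by SDS–PAGE, transferred to PVDF, blocked 1 h in 5% blocker/TBST, probed for each STAT protein, and detected by chemiluminescence.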

The species entered for experiment [6] is Homo sapiens. Briefly: Selectivity index, ratio of protac activity at CRBN/STAT5B in human SUDHL1 cells to protac activity at CRBN/STAT3 in human SUDHL1 cells. In kind it is cell-based. In a few lines:
as §1

Experiment [7] concerns the target T2, Protein cereblon/Signal transducer and activator of transcription 1-alpha/beta (Homo sapiens). Nature of the experiment: Protac activity at CRBN/STAT1 in human SUDHL1 cells assessed as degradation of STAT1 at 0.01 to 10 uM incubated for 18 hrs by Western blot analysis. The format is cell-based. In a few lines:
as §4

Experiment [8] concerns Mus musculus. Nature of the experiment: In vivo degradation of phosphorylated STAT3 Y705 in SCID mouse xenografted with MOLM-16 cells at 50 mg/kg, iv measured upto 1 hr by Western blot analysis relative to control. The format is functional. The procedure, abridged:
(§5)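 SCID mice bearing subcutaneous Molm-16 tumors (3 × 10^6 cells in Matrigel; treated at ~150 mm3) given a single intravenous dose in 10% PEG400 + 90% PBS, or vehicle. Tumors harvested at time points. Lysates immunoblotted for total STAT3 and pSTAT3 Y705, compared with vehicle control.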

The species named for experiment [9] is Homo sapiens. Nature of the experiment: Selectivity index, ratio of protac activity at CRBN/STAT2 in human MOLM16 cells to protac activity at CRBN/STAT3 in human MOLM16 cells. The format is cell-based. The procedure, abridged: as §3
For experiment [10], the species on record is Homo sapiens. Nature of the experiment: Selectivity index, ratio of protac activity at CRBN/STAT1 in human MOLM16 cells to protac activity at CRBN/STAT3 in human MOLM16 cells. The format is cell-based. The procedure, abridged:
as §3

Experiment [11] deals with Mus musculus. Briefly: In vivo degradation of phosphorylated STAT3 Y705 in SCID mouse xenografted with MOLM-16 cells at 50 mg/kg, iv measured upto 72 hrs by Western blot analysis relative to control. In kind it is functional. In a few lines:
as §5

In experiment [12] the target is Protein cereblon/Signal transducer and activator of transcription 5A (Homo sapiens) (UniProt P42229+Q96SW2). Briefly: Protac activity at CRBN/STAT5A in human MOLM16 cells assessed as degradation of STAT5A at 0.01 to 10 uM incubated for 4 hrs by Western blot analysis. The format is cell-based. In a few lines:
as §2

The species entered for experiment [13] is Homo sapiens. Nature of the experiment: Selectivity index, ratio of protac activity at CRBN/STAT5B in human MOLM16 cells to protac activity at CRBN/STAT3 in human MOLM16 cells. The format is cell-based. In a few lines: as §3
The target in experiment [14] is T1, Protein cereblon/Signal transducer and activator of transcription 3. Briefly: Protac activity at CRBN/STAT3 in human MOLM16 cells assessed as degradation of STAT3 incubated for 4 hrs by Western blot analysis. The format is cell-based. In a few lines:
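Molm-16 cells treated 4 h with serially diluted compound. Lysates immunoblotted (SDS–PAGE, PVDF, 5% blocker/TBST, chemiluminescence) for total STAT3 and pSTAT3 Y705. DC50 taken as the concentration reducing total STAT3 by 50%.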
Target sequence in this assay (P40763 whole entry): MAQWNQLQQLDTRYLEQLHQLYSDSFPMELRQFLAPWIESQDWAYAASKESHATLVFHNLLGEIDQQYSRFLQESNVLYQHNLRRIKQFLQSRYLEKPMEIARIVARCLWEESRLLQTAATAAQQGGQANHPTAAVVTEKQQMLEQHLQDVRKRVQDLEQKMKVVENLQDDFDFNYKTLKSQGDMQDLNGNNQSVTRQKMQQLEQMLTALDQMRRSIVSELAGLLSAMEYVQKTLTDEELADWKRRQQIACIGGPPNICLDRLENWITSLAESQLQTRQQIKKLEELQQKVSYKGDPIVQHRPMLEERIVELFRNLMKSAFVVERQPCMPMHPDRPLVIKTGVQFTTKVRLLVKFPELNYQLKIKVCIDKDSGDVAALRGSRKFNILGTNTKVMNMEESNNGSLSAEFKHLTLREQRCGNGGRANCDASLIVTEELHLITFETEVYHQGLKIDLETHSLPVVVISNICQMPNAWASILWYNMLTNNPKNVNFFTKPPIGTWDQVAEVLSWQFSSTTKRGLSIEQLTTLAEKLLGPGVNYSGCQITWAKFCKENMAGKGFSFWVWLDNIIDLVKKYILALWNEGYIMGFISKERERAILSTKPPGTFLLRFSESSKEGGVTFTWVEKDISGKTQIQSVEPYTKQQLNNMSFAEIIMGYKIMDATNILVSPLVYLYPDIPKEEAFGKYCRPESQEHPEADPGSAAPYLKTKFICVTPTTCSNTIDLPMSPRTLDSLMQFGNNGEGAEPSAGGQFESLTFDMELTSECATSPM
Target sequence in this assay (Q96SW2 whole entry): as the sequence (Q96SW2 whole entry partner) above

Experiment [15] in a line: Antiproliferative activity against human MOLM16 cells assessed as reduction in cell viability incubated for 4 days by cell-titer glo luminescent assay. The note with it: MOLM16, 96 h. The format is functional, cell-based. The procedure, abridged:
(§6)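 Viability assay: cells incubated with serially diluted compounds for 4 days, viability read by CellTiter-Glo luminescence; IC50 from concentration–response.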

The target in experiment [16] is T1, Protein cereblon/Signal transducer and activator of transcription 3. Briefly: Protac activity at CRBN/STAT3 in human SUDHL1 cells assessed as degradation of STAT3 at 0.01 to 10 uM incubated for 18 hrs by Western blot analysis. In kind it is cell-based. In a few lines: as §4
Target sequence in this assay (P40763 2-770 limits assumed): as the sequence (P40763 2-770 limits assumed) above
Target sequence in this assay (Q96SW2 whole entry partner): as the sequence (Q96SW2 whole entry partner) above
Experiment [17] deals with Signal transducer and activator of transcription 3 (Homo sapiens, UniProt P40763). Nature of the experiment: Binding affinity to recombinant human His/SUMO-tagged STAT3 (127 to 688 residues) expressed in Escherichia coli Rosetta (DE3) incubated for 1 hr by fluorescence polarization assay. (In general: In fluorescence polarisation assays a small probe gives low polarisation when free and higher when bound to something large.)

For experiment [18], the target named is Protein cereblon/Signal transducer and activator of transcription 2 (Homo sapiens) (UniProt Q96SW2+P52630). Briefly: Protac activity at CRBN/STAT2 in human MOLM16 cells assessed as degradation of STAT2 at 0.01 to 10 uM incubated for 4 hrs by Western blot analysis. The format is cell-based. In a few lines:
as §2

In experiment [19] the test system is SU-DHL-1. Briefly: Antiproliferative activity against human SUDHL1 cells assessed as reduction in cell viability incubated for 4 days by cell-titer glo luminescent assay. The format is functional, cell-based. The note with it: SU-DHL-1, 96 h. In a few lines: as §6

Signal transducer and activator of transcription 3, sequence (P40763 whole entry, the tested form may be a part): as the sequence (P40763 whole entry) above
Protein cereblon/Signal transducer and activator of transcription 5A (Homo sapiens), sequence (P42229 whole entry, looked up): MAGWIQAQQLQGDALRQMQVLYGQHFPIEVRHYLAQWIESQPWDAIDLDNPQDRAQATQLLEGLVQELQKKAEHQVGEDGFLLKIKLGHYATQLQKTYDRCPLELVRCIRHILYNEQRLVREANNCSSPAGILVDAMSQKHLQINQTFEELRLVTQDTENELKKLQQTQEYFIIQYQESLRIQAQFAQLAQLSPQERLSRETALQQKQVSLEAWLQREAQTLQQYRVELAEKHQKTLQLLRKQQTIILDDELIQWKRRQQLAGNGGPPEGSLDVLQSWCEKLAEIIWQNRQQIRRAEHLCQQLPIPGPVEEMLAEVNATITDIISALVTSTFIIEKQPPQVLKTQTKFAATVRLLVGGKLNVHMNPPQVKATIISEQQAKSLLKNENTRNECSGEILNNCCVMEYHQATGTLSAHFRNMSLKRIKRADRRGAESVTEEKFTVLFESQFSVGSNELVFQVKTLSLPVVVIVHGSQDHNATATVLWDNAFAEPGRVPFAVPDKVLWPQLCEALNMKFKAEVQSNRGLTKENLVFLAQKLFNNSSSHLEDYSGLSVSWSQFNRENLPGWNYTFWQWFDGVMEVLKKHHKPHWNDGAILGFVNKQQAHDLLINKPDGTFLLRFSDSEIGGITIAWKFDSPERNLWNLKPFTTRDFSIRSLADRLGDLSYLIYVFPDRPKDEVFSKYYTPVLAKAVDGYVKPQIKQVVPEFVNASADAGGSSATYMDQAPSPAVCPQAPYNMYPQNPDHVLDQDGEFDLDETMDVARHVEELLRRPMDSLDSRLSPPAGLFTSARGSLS
Protein cereblon/Signal transducer and activator of transcription 5A (Homo sapiens), sequence (Q96SW2 whole entry, looked up): as the sequence (Q96SW2 whole entry partner) above

A word on the DC50: it is the midpoint of the concentration-degradation curve. For orientation: IC50 means the concentration that gives 50% inhibition. What is called Kd is the concentration at which binding is half-saturated. For the compound `NC(=O)CC[C@H](NC(=O)[C@@H]1CC[C@@H]2CCN(C(=O)CCCCCC#Cc3cccc4c3CN(C3CCC(=O)NC3=O)C4=O)C[C@H](NC(=O)c3cc4cc(C(F)(F)P(=O)(O)O)ccc4[nH]3)C(=O)N21)C(=O)NC(c1ccccc1)c1ccccc1` (some centres undefined), the Ratio in experiment [1], in [3], in [6], in experiment [9], in experiment [10] and in experiment [13] was over 100 throughout. The result in experiment [2] and in experiment [16] was Active. The outcome in [4], in [5], in experiment [7], in experiment [12] and in [18] was inactive. For the same compound, the Activity in experiment [8] and in experiment [11] was over 90% throughout. In experiment [14], the DC50 came out at 60 nM. Moreover, the concentration for half-maximal inhibition (IC50) worked out at 13 nM in experiment [15] and 610 nM in [19]. The Kd in experiment [17] is 44 nM.
